Measurements from different studies.
Lines come from different studies, so protocols differ. pIC50: −log10 of the molar value. Values after ≈ are worked out from the molar mass of the structure shown.
Organism: Staphylococcus aureus

Structure (SMILES) | assay | test system | setting | measurement | value
O=C(O)CN1C(=O)/C(=C/c2ccc(-c3ccc(N(c4ccccc4)c4ccccc4)cc3)cc2)SC1=S | microbial killing, broth dilution | ATCC6538 |  | MBC | 7.8 µg/mL (≈ 14.9 µM)
Clc1ccc(-c2nc3ccccc3[nH]2)cc1Cl | microbial growth, broth dilution | ATCC29213 MSSA |  | MIC | 32 µg/mL
Cc1nn(-c2nc3ccc(Cl)cc3s2)c2c1C(=O)c1ccccc1-2 | microbial growth, well diffusion | NCIM5021 | 250 µg/mL | inhibition zone | 10 mm
O=C1NC(=S)S/C1=C\c1c2ccccc2c(-c2ccc(N(c3ccccc3)c3ccccc3)cc2)c2ccccc12 | microbial killing, broth dilution | ATCC6538 |  | MBC | > 1000 µg/mL
CC(C)c1ccc(O)c(=O)cc1 | microbial growth, broth dilution | ATCC29213 |  | MIC80 | 66.7 µM (≈ 11 µg/mL)
O=C(Cc1ccc(Cl)c(C(F)(F)F)c1)Nc1ccc2c(c1)OC(F)(F)O2 | microbial growth | NCTC8325 | 24 h | MIC | > 100 µM
O=C(N[C@H](CO)[C@H](O)c1ccc([N+](=O)[O-])cc1)C(Cl)Cl | microbial growth | ATCC700699 |  | MIC90 | 62.5 µg/mL (≈ 193 µM)
CN(C[C@@H]1COCCO1)S(=O)(=O)Nc1ccc2ccc3ncc(-c4cnn(C)c4)cc3c(=O)c2c1 | microbial growth | NCTC8325 |  | MIC | 30 µM
O=c1cccccc1Sc1cccccc1=O | microbial growth, broth dilution | ATCC29213 |  | MIC80 | > 100 µM
O=C1NC(=S)S/C1=C\c1ccc(-c2ccc(N(c3ccccc3)c3ccccc3)cc2)cc1 | microbial killing, broth dilution | ATCC25923 |  | MBC | 1000 µg/mL (≈ 2150 µM)
C#CCCCCCCCCCCCC(O)CC(O)CO (stereo not drawn) | microbial growth, broth dilution | ATCC29213 |  | IC50 | 3.26 µg/mL
CC(C)Cc1nn(-c2nc3ccc(Cl)cc3s2)c2c1C(=O)c1ccccc1-2 | microbial growth, well diffusion | NCIM5021 | 250 µg/mL | inhibition zone | 10 mm
Cc1cc(Nc2cc(N3CCN(C)CC3)nc(/C=C/c3ccccc3)n2)n[nH]1 | microbial growth | NCTC8325 |  | MIC | > 30 µM
O=C1NC(=S)S/C1=C\c1ccc(-c2ccc(N(c3ccccc3)c3ccccc3)cc2)c2ccccc12 | microbial killing, broth dilution | ATCC6538 |  | MBC | > 1000 µg/mL
CN[C@H](CC(C)C)C(=O)N[C@H]1C(=O)N[C@@H](CC(N)=O)C(=O)N[C@H]2C(=O)N[C@H]3C(=O)N[C@H](C(=O)N[C@H](C(=O)O)c4cc(O)cc(O)c4-c4cc3ccc4O)[C@H](O)c3ccc(c(Cl)c3)Oc3cc2cc(c3O[C@@H]2O[C@H](CO)[C@@H](O)[C@H](O)[C@H]2O[C@H]2C[C@](C)(N)[C@H](O)[C@H](C)O2)Oc2ccc(cc2Cl)[C@H]1O | microbial growth, disc diffusion | ATCC29213 | 125 µg/disc, 24 h | inhibition zone | 20 mm
CCCCCCCCCCCCCC(O)CC(O)CO (stereo not drawn) | microbial growth, broth dilution | ATCC33591 MRSA | drug-resistant strain | IC50 | 8.26 µg/mL
CCn1c(-c2nonc2N)nc2c(C#CC(C)(C)O)ncc(OC[C@H]3CCCNC3)c21 | microbial growth | NCTC8325 |  | MIC | > 30 µM
O=C(Sc1cccccc1=O)c1ccccc1C(F)(F)F | microbial growth, broth dilution | ATCC29213 |  | MIC80 | 100 µM (≈ 31 µg/mL)
COc1c(N2C[C@@H]3CCCN[C@@H]3C2)c(F)cc2c(=O)c(C(=O)O)cn(C3CC3)c12 | microbial growth | ATCC700699 |  | MIC90 | 0.24 µg/mL (≈ 0.598 µM)
CC(C)c1nn(-c2nc3ccc(Cl)cc3s2)c2c1C(=O)c1ccccc1-2 | microbial growth, well diffusion | NCIM5021 | 1000 µg/mL | inhibition zone | 12 mm

Structure (SMILES) | assay | test system | setting | measurement | value
COC(=O)/C(=C1/OC(=O)C(c2ccccc2)=C1O)c1ccccc1 | microbial growth | ATCC6538 |  | pIC50 | 4.49
CCOc1ccc(-c2nc3ccc(C)cc3[nH]2)cc1 | microbial growth, broth dilution | ATCC29213 MSSA |  | MIC | 128 µg/mL
CC1(c2ccccc2O)Nn2c(nc(-c3ccc(Cl)cc3)c(C#N)c2=O)N1C(Cc1c[nH]c2ccccc12)C(=O)O (stereo not drawn) | microbial growth | ATCC25923 | 15 µg/mL, 24 h | inhibition zone | 35 mm
CC1(C)S[C@@H]2[C@H](NC(=O)[C@H](N)c3ccccc3)C(=O)N2[C@H]1C(=O)O | microbial growth, agar dilution | ATCC25923 | 26.93 µM | inhibition | 100%
[H]/N=C(/N)N[C@H]1[C@H](O)[C@@H](O)[C@H](O[C@@H]2O[C@@H](C)[C@](O)(C=O)[C@H]2O[C@@H]2O[C@@H](CO)[C@H](O)[C@@H](O)[C@@H]2NC)[C@@H](N/C(N)=N\[H])[C@@H]1O | microbial growth, well diffusion | NCIM5021 | 250 µg/mL | inhibition zone | 22 mm
CC(=O)Oc1cccc2c1[nH]c1c(C3=C[C@@]4(O)CC/C=C\CCCCN5CC[C@@H]3[C@]3(C[C@@H]6/C=C\CCCCN6[C@H]34)C5)nccc12 | microbial growth | MRSA | drug-resistant strain | IC50 | 0.45 µg/mL
O=C(O)CN1C(=O)/C(=C/c2c3ccccc3c(-c3ccc(N(c4ccccc4)c4ccccc4)cc3)c3ccccc23)NC1=S | microbial killing, broth dilution | ATCC43300 |  | MBC | > 1000 µg/mL
C=CC(=O)Nc1cccc(Sc2nc(Nc3ccc(N4CCN(C)CC4)cc3)ncc2Cl)c1 | microbial growth | NCTC8325 |  | MIC | > 30 µM
Cc1ccc2nc(-n3nc(C(C)C)c4c3-c3ccccc3C4=O)sc2c1 | microbial growth, well diffusion | NCIM5021 | 1000 µg/mL | inhibition zone | 14 mm
O=C(Sc1cccccc1=O)c1ccc(C(F)(F)F)cc1 | microbial growth, broth dilution | ATCC29213 |  | MIC80 | > 100 µM
Cc1cc(Nc2cc(CN3CCOCC3)c3nc(C)c(Cc4ccc(Cl)cc4F)n3n2)n[nH]1 | microbial growth | NCTC8325 |  | MIC | 30 µM
CC(C)c1nn(-c2nc3ccc(Br)cc3s2)c2c1C(=O)c1ccccc1-2 | microbial growth, well diffusion | NCIM5021 | 1000 µg/mL | inhibition zone | 12 mm
Cc1nc(Nc2ncc(C(=O)Nc3c(C)cccc3Cl)s2)cc(N2CCN(CCO)CC2)n1 | microbial growth | NCTC8325 |  | MIC | > 30 µM
O=C(O)CN1C(=O)/C(=C/c2ccc(-c3ccc(N(c4ccccc4)c4ccccc4)cc3)c3ccccc23)SC1=S | microbial killing, broth dilution | ATCC6538 |  | MBC | > 1000 µg/mL
Cc1nn(-c2nc3ccccc3s2)c2c1C(=O)c1ccccc1-2 | microbial growth, well diffusion | NCIM5021 | 125 µg/mL | inhibition zone | 9 mm
O=C(O)CN1C(=O)/C(=C/c2c3ccccc3c(-c3ccc(N(c4ccccc4)c4ccccc4)cc3)c3ccccc23)SC1=S | microbial killing, broth dilution | ATCC25923 |  | MBC | > 1000 µg/mL
C=CCCCCCCCCCCCC(O)CC(O)CO (stereo not drawn) | microbial growth, broth dilution | ATCC29213 |  | IC50 | > 200 µg/mL
Cc1cc(C)c(NC(=O)Nc2ccc3c(c2)OC(F)(F)O3)c(C)c1 | microbial growth | NCTC8325 |  | MIC | > 100 µM
Cc1ccc2nc(-n3nc(CC(C)C)c4c3-c3ccccc3C4=O)sc2c1 | microbial growth, well diffusion | NCIM5021 | 125 µg/mL | inhibition zone | 11 mm
